ChEMBL document CHEMBL1649151, “Urinary bactericidal activity of Doripenem versus that of levofloxacin in patients with complicated urinary tract infections or pyelonephritis” (Antimicrob Agents Chemother, 2009)
≈ marks a conversion by molar mass, not a printed value.

Experiments:
Enterococcus faecalis [1] = experiment: Antimicrobial activity against Enterococcus faecalis 1780065 B-B isolated from patient with pyelonephritis by Etest; format: functional
Escherichia coli [2] = experiment: Antimicrobial activity against Escherichia coli 2062717 B-P isolated from patient with pyelonephritis by Etest; format: functional
Escherichia coli [3] = experiment: Antimicrobial activity against Escherichia coli 2297257 B-W isolated from patient with pyelonephritis assessed as >3-log reduction in urinary bacterial titer after 12 hrs; format: functional, Urine
Staphylococcus aureus [4] = experiment: Antimicrobial activity against Staphylococcus aureus 1134684 isolated from patient with pyelonephritis assessed as >3-log reduction in urinary bacterial titer after 24 hrs; format: functional, Urine
Summary of the method: (§1)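 Patient urine was collected on day 3 of i.v. therapy (steady state) over 4-h intervals after infusion start, stored at –80°C, and sterile filtered. It was twofold serially diluted (1:0 to 1:131,072) in the patient's own pre-dose drug-free urine, inoculated to 1.0 x 10^6–9.5 x 10^6 CFU/ml, and incubated for 18 h at 37°C. Subcultures were grown on blood agar for 24 h. The UBT is the reciprocal of the highest dilution giving >99.9% kill.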

Escherichia coli [5] = experiment: Antimicrobial activity against Escherichia coli 1135121 isolated from patient with pyelonephritis assessed as >3-log reduction in urinary bacterial titer after 24 hrs; format: functional, Urine
Summary of the method: (§2)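 Urine was collected before dosing and on day 3 of i.v. therapy (steady state), in 4-h intervals from infusion start (0–4 to 20–24 h), stored at −80°C and sterile filtered. It was serially diluted twofold (1:0 to 1:131,072) in the patient's drug-free pre-dose urine. Microdilution used an inoculum of 1.0 x 10^6–9.5 x 10^6 CFU/ml, incubated 18 h at 37°C, then subcultured 24 h on blood agar. The endpoint was >99.9% kill, reported as reciprocal titer.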

Pseudomonas aeruginosa [6] = experiment: Antimicrobial activity against Pseudomonas aeruginosa ATCC 27853 isolated from patient with pyelonephritis assessed as >3-log reduction in urinary bacterial titer after 8 hrs; format: functional, Urine; summary of the method: as §1
Escherichia coli [7] = experiment: Antimicrobial activity against Escherichia coli 1949826 B-L isolated from patient with pyelonephritis by Etest; format: functional
Pseudomonas aeruginosa [8] = experiment: Antimicrobial activity against Pseudomonas aeruginosa […] assessed as >3-log reduction in urinary bacterial titer after 4 hrs; format: functional, Urine; summary of the method: as §1
Escherichia coli [9] = experiment: Antimicrobial activity against Escherichia coli 1135121 isolated from patient with pyelonephritis assessed as >3-log reduction in urinary bacterial titer after 4 hrs; format: functional, Urine; summary of the method: as §2
Proteus mirabilis [10] = experiment: Antimicrobial activity against Proteus mirabilis 1134841 isolated from patient with pyelonephritis assessed as >3-log reduction in urinary bacterial titer after 4 hrs; format: functional, Urine; summary of the method: as §1
Escherichia coli [11] = experiment: Antimicrobial activity against Escherichia coli 1949821 B-M isolated from patient with pyelonephritis by Etest; format: functional
[12] = T>MIC in Prevotella spp.-infected patient at 250 to 1000 mg/kg administered every 8 hrs; format: functional; conditions: dose mg/kg 250-1000; pooled result: one value given for 10 cell lines, strains, targets or settings
Escherichia coli [13] = experiment: Antimicrobial activity against Escherichia coli 1949821 B-M isolated from patient with pyelonephritis assessed as >3-log reduction in urinary bacterial titer after 20 hrs; format: functional, Urine
Summary of the method: (§3)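 Urine was collected on day 3 of i.v. therapy (steady state) over 4-h intervals from infusion start (0–4 to 20–24 h), stored at –80°C and sterile filtered. It was serially diluted twofold (1:0 up to 1:131,072) in the patient's own pre-dose drug-free urine. Microdilution used a final inoculum of 1.0 x 10^6 to 9.5 x 10^6 CFU/ml, incubated 18 h at 37°C in air. 10 µl was subcultured onto 5% blood Columbia agar for 24 h at 37°C. The bactericidal endpoint was >99.9% (>3-log) kill, reported as a reciprocal titer.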

Escherichia coli [14] = experiment: Antimicrobial activity against Escherichia coli 1780063 B-A isolated from patient with pyelonephritis assessed as >3-log reduction in urinary bacterial titer after 4 hrs; format: functional, Urine; summary of the method: as §2
Escherichia coli [15] = experiment: Antimicrobial activity against Escherichia coli 1949820 B-N isolated from patient with pyelonephritis assessed as >3-log reduction in urinary bacterial titer after 4 hrs; format: functional, Urine; summary of the method: as §3
Pseudomonas aeruginosa [16] = experiment: Antimicrobial activity against Pseudomonas aeruginosa […] assessed as >3-log reduction in urinary bacterial titer after 20 hrs; format: functional, Urine; summary of the method: as §1
Escherichia coli [17] = experiment: Antimicrobial activity against Escherichia coli 1949820 B-N isolated from patient with pyelonephritis assessed as >3-log reduction in urinary bacterial titer after 24 hrs; format: functional, Urine; summary of the method: as §3
Escherichia coli [18] = experiment: Antimicrobial activity against Escherichia coli 1949821 B-M isolated from patient with pyelonephritis assessed as >3-log reduction in urinary bacterial titer after 12 hrs; format: functional, Urine; summary of the method: as §3
Escherichia coli [19] = experiment: Antimicrobial activity against Escherichia coli 1949821 B-M isolated from patient with pyelonephritis assessed as >3-log reduction in urinary bacterial titer after 4 hrs; format: functional, Urine; summary of the method: as §3
Escherichia coli [20] = experiment: Antimicrobial activity against Escherichia coli 1949821 B-M isolated from patient with pyelonephritis assessed as >3-log reduction in urinary bacterial titer after 24 hrs; format: functional, Urine; summary of the method: as §3
Escherichia coli [21] = experiment: Antimicrobial activity against Escherichia coli 1949821 B-M isolated from patient with pyelonephritis assessed as >3-log reduction in urinary bacterial titer after 8 hrs; format: functional, Urine; summary of the method: as §1
Proteus mirabilis [22] = experiment: Antimicrobial activity against Proteus mirabilis 1134841 isolated from patient with pyelonephritis assessed as >3-log reduction in urinary bacterial titer after 20 hrs; format: functional, Urine; summary of the method: as §1
Escherichia coli [23] = experiment: Antimicrobial activity against Escherichia coli 1949820 B-N isolated from patient with pyelonephritis by Etest; format: functional
Escherichia coli [24] = experiment: Antimicrobial activity against Escherichia coli 1889646 B-F isolated from patient with pyelonephritis by Etest; format: functional
Staphylococcus aureus [25] = experiment: Antimicrobial activity against Staphylococcus aureus 1134684 isolated from patient with pyelonephritis assessed as >3-log reduction in urinary bacterial titer after 16 hrs; format: functional, Urine; summary of the method: as §1
[26] = Drug excretion in pyelonephritis patient urine at 250 mg/kg, iv administered every 24 hrs; format: ADME, organism-based; set-up: dose 250 mg/kg, route intravenous; conditions: human, read-out: Activity
Pseudomonas aeruginosa [27] = experiment: Antimicrobial activity against Pseudomonas aeruginosa 1134642 isolated from patient with pyelonephritis by Etest; format: functional
Enterococcus faecalis [28] = experiment: Antimicrobial activity against Enterococcus faecalis 1780065 B-B isolated from patient with pyelonephritis assessed as >3-log reduction in urinary bacterial titer after 8 hrs; format: functional, Urine; summary of the method: as §2
Enterococcus faecalis [29] = experiment: Antimicrobial activity against Enterococcus faecalis 1780065 B-B isolated from patient with pyelonephritis assessed as >3-log reduction in urinary bacterial titer after 12 hrs; format: functional, Urine; summary of the method: as §2
Escherichia coli [30] = experiment: Antimicrobial activity against Escherichia coli 1780064 A-X isolated from patient with pyelonephritis assessed as >3-log reduction in urinary bacterial titer after 20 hrs; format: functional, Urine; summary of the method: as §3
Escherichia coli [31] = experiment: Antimicrobial activity against Escherichia coli 1821386 B-D isolated from patient with pyelonephritis by Etest; format: functional
[32] = system: Staphylococcus epidermidis; experiment: Antimicrobial activity against Staphylococcus epidermidis 1949822 B-J isolated from patient with pyelonephritis assessed as >3-log reduction in urinary bacterial titer after 24 hrs; format: functional, Urine
Pseudomonas aeruginosa [33] = experiment: Antimicrobial activity against Pseudomonas aeruginosa 2062713 B-Q isolated from patient with pyelonephritis assessed as >3-log reduction in urinary bacterial titer after 12 hrs; format: functional, Urine
Enterococcus faecalis [34] = experiment: Antimicrobial activity against Enterococcus faecalis 2215767-10 B-S isolated from patient with pyelonephritis assessed as >3-log reduction in urinary bacterial titer after 24 hrs; format: functional, Urine; summary of the method: as §2
Escherichia coli [35] = experiment: Antimicrobial activity against Escherichia coli 1889647 B-H isolated from patient with pyelonephritis assessed as >3-log reduction in urinary bacterial titer after 8 hrs; format: functional, Urine; summary of the method: as §3

Compound	MIC (Enterococcus faecalis [1])	MIC (Escherichia coli [2])	urinary bactericidal titer (Staphylococcus aureus [4])	urinary bactericidal titer (Escherichia coli [5])	urinary bactericidal titer (Pseudomonas aeruginosa [6])	urinary bactericidal titer (Pseudomonas aeruginosa [8])	urinary bactericidal titer (Escherichia coli [9])	urinary bactericidal titer (Proteus mirabilis [10])	MIC (Escherichia coli [11])	urinary bactericidal titer (Escherichia coli [13])	urinary bactericidal titer (Escherichia coli [15])	urinary bactericidal titer (Pseudomonas aeruginosa [16])	Time (Escherichia coli [17])	urinary bactericidal titer (Escherichia coli [18])	Time (Escherichia coli [20])	urinary bactericidal titer (Escherichia coli [21])	urinary bactericidal titer (Proteus mirabilis [22])	MIC (Escherichia coli [23])	MIC (Escherichia coli [24])	urinary bactericidal titer (Staphylococcus aureus [25])	also measured
C[C@@H](O)[C@H]1C(=O)N2C(C(=O)O)=C(S[C@@H]3CN[C@H](CNS(N)(=O)=O)C3)[C@H](C)[C@H]12 [DORIPENEM]	4 µg/mL (≈ 9.51 µM)	≤ 0.015 µg/mL	1.5 reciprocal titer	4096 reciprocal titer	1024 reciprocal titer	2048 reciprocal titer	49200 reciprocal titer	2048 reciprocal titer	≤ 0.015 µg/mL	32800 titer	32800 titer	4096 reciprocal titer	5120 h	32800 titer	5120 h	12300 titer	8192 reciprocal titer	0.03 µg/mL (≈ 0.0713 µM)	0.03 µg/mL (≈ 0.0713 µM)	4 reciprocal titer	urinary bactericidal titer (Escherichia coli [3]): 16400 reciprocal titer; MIC (Escherichia coli [7]): 0.03 µg/mL (≈ 0.0713 µM); fT>MIC [12]: 35%; urinary bactericidal titer (Escherichia coli [14]): 4096 reciprocal titer; urinary bactericidal titer (Escherichia coli [19]): 32800; dose excreted at 24 h [26]: 80%; MIC (Pseudomonas aeruginosa [27]): 2 µg/mL (≈ 4.76 µM); Time (Enterococcus faecalis [28]): 32 h; urinary bactericidal titer (Enterococcus faecalis [29]): 192 reciprocal titer
C[C@H]1COc2c(N3CCN(C)CC3)c(F)cc3c(=O)c(C(=O)O)cn1c23.C[C@H]1COc2c(N3CCN(C)CC3)c(F)cc3c(=O)c(C(=O)O)cn1c23.O [LEVOFLOXACIN]	1 µg/mL	8 µg/mL	2 reciprocal titer	2 reciprocal titer	16 reciprocal titer	16 reciprocal titer	8 reciprocal titer	0 reciprocal titer	0.125 µg/mL	48 titer	4 titer	6 reciprocal titer	0 h	64 titer	40 h	128 titer	0 reciprocal titer	8 µg/mL	> 8 µg/mL	4 reciprocal titer	urinary bactericidal titer (Escherichia coli [30]): 256 reciprocal titer; MIC (Escherichia coli [31]): < 0.03 µg/mL; urinary bactericidal titer [32]: 1 reciprocal titer; urinary bactericidal titer (Pseudomonas aeruginosa [33]): 4 reciprocal titer; Time (Escherichia coli [19]): 192 h; Time (Enterococcus faecalis [34]): 0 h; dose excreted at 24 h [26]: 80%; MIC (Pseudomonas aeruginosa [27]): 16 µg/mL; Time (Enterococcus faecalis [28]): 16 h; urinary bactericidal titer (Escherichia coli [35]): 2048 reciprocal titer; urinary bactericidal titer (Enterococcus faecalis [29]): 16 reciprocal titer
